S1P4 antag: antagonists of human S1P4 receptor. actives 0.26% (n = 220,000). AID 1510. S1P4-expressing cells, antagonist mode, reporter read-out. inhibition, % at 4.98 µM; in the data active = inhibition above about 29%;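 also: 0% = wells stimulated with agonist and 100% = vehicle wells without agonist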
S1P4 ag: activates the human S1P4 receptor | O95977 | actives 0.35% (n = 220,000) | S1P4-expressing cell line, agonist reporter assay | activation, % at 4.98 µM; in the data active = activation above about 11%;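 also: 0% = DMSO vehicle and 100% = reference agonist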
NPY2 pot ag: potentiators or agonists of human neuropeptide Y receptor Y2 | P49146 | cells expressing NPY-Y2, potentiator/agonist read-out | activation, % at 3.6 µM | actives 0.45% (n = 220,000) | AID 1359; in the data active = activation above about 27%;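 also: cells stimulated with NPY near EC25 plus isoproterenol at EC100; 0% = vehicle plus submaximal agonist and 100% = vehicle plus saturating agonist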
NPY-Y1 PAM-ag: potentiates or activates human NPY-Y1 receptor; P25929; NPY-Y1 expressing cells, potentiator/agonist activation; activation, % at 3.6 µM; actives 0.37% (n = 220,000); AID 1304; in the data active = activation above about 33%, passing the limit was not always enough;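 also: cells stimulated with NPY at EC10 then isoproterenol at EC100; 0% = low agonist plus stimulus and 100% = saturating agonist plus stimulus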
Target sequence (P25929 whole entry, looked up): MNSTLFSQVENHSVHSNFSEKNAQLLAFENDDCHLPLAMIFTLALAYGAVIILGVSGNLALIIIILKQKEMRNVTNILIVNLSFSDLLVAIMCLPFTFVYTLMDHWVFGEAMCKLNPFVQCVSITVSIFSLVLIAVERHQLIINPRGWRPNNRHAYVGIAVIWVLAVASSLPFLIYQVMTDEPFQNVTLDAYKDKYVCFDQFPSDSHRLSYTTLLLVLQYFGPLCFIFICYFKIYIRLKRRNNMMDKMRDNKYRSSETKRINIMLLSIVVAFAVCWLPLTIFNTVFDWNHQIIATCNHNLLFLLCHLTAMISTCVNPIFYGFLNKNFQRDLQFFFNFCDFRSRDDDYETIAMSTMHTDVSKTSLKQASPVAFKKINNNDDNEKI
NPY Y1 blocker: NPY-Y1 (human) receptor antagonism; P25929; HEK293-CNG Y1 cells, membrane potential fluorescence; NPY at EC95, then isoproterenol; inhibition, % at 3.6 µM; actives 1% (n = 200,000); AID 1040;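 active = inhibition above the campaign mean inhibition of all tested compounds plus 3 SD, cut at about 20% in these data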;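 also: 0% = DMSO wells given NPY plus isoproterenol and 100% = isoproterenol alone without NPY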
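Material: HEK293 cells co-expressing NPY Y1 receptor and cyclic-nucleotide gated channel. Timing: compound incubation 1 h at room temperature, readout 45 min post-stimulation. Signal: fluorescence, membrane potential probe.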
NPY-Y2 antag: NPY-Y2 (human) receptor antagonism | NPY-Y2 expressing cells, antagonist mode | P49146 | actives 0.99% (n = 140,000) | AID 793 | inhibition, % at 2.7 µM; in the data active = inhibition above about 17%;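 also: 0% = vehicle with agonist challenge and 100% = reference antagonist with challenge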
S1P4 ag conf: confirmation of human S1P4 receptor agonists; actives 7% (n = 740); S1P4 agonist cell-based reporter assay; shares compounds with S1P4 ag; activation, % at 4.98 µM; in the data active = activation above about 12%;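 also: 0% = vehicle and 100% = full reference agonist response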
S1P1 agonist: human S1P1 agonism as S1P4 agonist counter-screen; shares compounds with S1P4 ag; S1P1 agonist cell-based assay, activation; activation, % at 4.98 µM; actives 4% (n = 740); in the data active = activation above about 21%;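 also: 0% = vehicle wells and 100% = reference agonist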
Numbers without * were called inactive; nt = no result shown. This is a sample that favours compounds with a hit; in the whole collection about 2.4% have one here.

SMILES	S1P4 antag	S1P4 ag	NPY2 pot ag	NPY-Y1 PAM-ag	NPY Y1 blocker	NPY-Y2 antag	S1P4 ag conf	S1P1 agonist
Cc1ccc(NC(=O)c2c3c(nc4ccccc24)CCC3)cc1S(=O)(=O)N(C)C	-14.3	1.2	-12.4	-0.6	5.4	nt	nt	nt
N/C(CCS(=O)(=O)c1ccc(Cl)cc1)=N\OC(=O)c1ccc(Cl)cc1	15.8	102.7*	8.3	3.1	nt	nt	-0.7	-3.7
O=[N+]([O-])c1ccc(COc2ccc(-c3[nH]ncc3-c3ccc(Cl)cc3)c(O)c2)cc1	-3.1	113.8*	16.8	30.8	-8.1	-5.5	-1.5	-1.1
COc1ccc(C2c3c(ncn(Cc4ccco4)c3=N)Oc3ccc4ccccc4c32)cc1 (configuration not stated)	5.0	-0.2	-9.9	-8.7	18.1	14.5	nt	nt
CCOC(=O)c1nc(NCCc2ccccc2)sc1C	-11.0	29.6*	-13.7	-9.3	7.1	nt	-2.4	-6.0
CCn1c(=O)c2c3c(sc2n2c(=S)[nH]nc12)CCC3	-11.7	23.4*	-15.4	0.3	0.9	2.7	-2.0	-2.9
C=CCn1c(=N)c(C(=O)NCCCOC)cc2c(=O)n3cc(C)ccc3nc21	-6.6	11.8*	4.1	-20.5	-4.1	3.6	0.2	0.2
O=C(CSc1ccc(F)cc1)NCCSc1ccccc1	-7.1	11.4*	-15.6	-7.3	7.2	nt	-1.9	-2.9
CC(C)(C)c1ccc(N2C(=O)CSC2c2cccnc2)cc1 (configuration not stated)	12.1	98.7*	9.7	9.5	nt	nt	-1.2	-6.3
C=CCNC(=S)N/N=C/c1ccc(C)cc1C	8.1	47.7*	-5.8	-20.0	8.2	nt	-2.6	-3.1
CCOC1CCc2c(C)nc(N)nc2S1 (configuration not stated)	2.2	23.9*	-14.0	0.6	nt	nt	-2.1	0.1
Cc1ccc(NC(=O)C(Nc2cccc(C)c2)c2ccccc2)cc1 (configuration not stated)	-5.0	-0.4	-0.9	-13.3	10.8	3.9	nt	nt
Cc1ccc(NC(=O)c2oc3ccc(S(=O)(=O)N4CCC5(CC4)OCCO5)cc3c2C)cc1C	3.0	48.6*	2.1	-20.5	-1.1	6.6	-1.8	-5.4
CC1CCCN(CCOc2ccc3ccccc3c2Br)C1 (configuration not stated)	-12.1	-2.1	-3.1	-22.8	10.5	nt	nt	nt
COc1ccc(NC(=O)CSc2nnc(NC(=O)c3ccccc3C(=O)O)s2)cc1	-8.3	2.0	-9.4	12.9	3.1	nt	nt	nt
O=C(O)c1cccc(C(=O)c2cccc(C(=O)O)c2)c1	-7.8	41.1*	-12.5	11.9	8.8	nt	-2.9	-0.4
CCCn1c(=N)n(CC(O)c2ccc(C)cc2)c2ccccc21 (configuration not stated)	9.5	-0.5	-29.2	-12.3	nt	nt	nt	nt
Cc1onc(-c2ccccc2)c1C(=O)NCCN1CCOCC1	5.7	16.8*	10.7	0.1	0.6	1.1	-1.1	-3.5
COC(=O)C(C)(C)ONC(=O)Nc1ccccc1	4.9	194.1*	-15.9	-0.3	4.5	4.0	-2.0	-2.7
NNC(=O)CCCCCCCCCCOCCCCO	-15.3	0.7	-37.5	6.9	nt	nt	nt	nt
Cc1c(Cl)cccc1S(=O)(=O)Nc1ccnn1C	1.4	-1.2	2.2	2.0	nt	nt	nt	nt
COc1nc(Cl)cn(-c2ccc(C)cc2)c1=O	-4.7	0.3	-11.3	-21.8	-2.9	0.8	nt	nt
CC(=O)N1N=C(c2ccc(C)c([N+](=O)[O-])c2)OC1(C)C	4.7	1.5	-45.2	-14.2	nt	nt	nt	nt
CCOc1ccccc1N=c1oc2cc(O)ccc2cc1C(=O)NCC1CCCO1 (configuration not stated)	-52.0	61.0*	-11.6	-45.3	36.3*	25.0*	4.5	-1.2
COc1ccc(-n2sc3c(c2=S)-c2cc(OC)ccc2NC3(C)C)cc1	4.8	-0.5	29.6	20.7	-0.9	-3.3	nt	nt
SMILES	S1P4 antag	S1P4 ag	NPY2 pot ag	NPY-Y1 PAM-ag	NPY Y1 blocker	NPY-Y2 antag	S1P4 ag conf	S1P1 agonist
O=C(NCC1CCCO1)/C(=C/c1ccccc1)NC(=O)c1ccccc1 (configuration not stated)	-25.1	27.8*	9.7	4.8	4.7	nt	-3.1	-6.2
COc1cccc(Nc2nc(-c3sc(NC(=O)c4ccco4)nc3C)cs2)c1	-7.2	28.6*	21.0	22.9	-0.7	0.0	-2.9	-4.2
CN1CCN(/C=N/c2c(C#N)cnn2C)CC1	-24.8	2.5	1.4	-7.5	-5.7	4.2	nt	nt
CC(=O)Nc1nnc(-c2ccco2)o1	-1.8	-1.5	-9.7	19.1	-0.4	nt	nt	nt
CCOc1ccc(S(=O)(=O)n2c(C)nc3ccccc32)cc1	-3.8	14.4*	-11.8	5.2	9.1	5.2	-1.5	-7.2
S=c1nc(C23CC4CC(CC(C4)C2)C3)[nH][nH]1	-1.6	0.8	22.8	9.8	nt	nt	nt	nt
CN(CC(=O)NCc1ccco1)S(=O)(=O)c1ccc2c(c1)c(=O)n(C)c(=O)n2C	6.7	0.5	-7.7	-22.9	nt	nt	nt	nt
CCOc1cc(CNCCSc2nnnn2C)cc(Br)c1OCc1ccc(F)cc1	1.2	40.6*	-4.2	-37.5	3.2	11.2	-0.9	-10.0
COc1cc(/C=C2\SC(=S)N(Nc3ccccc3)C2=O)ccc1O	-16.9	0.4	14.2	-2.2	-2.2	4.0	nt	nt
Cc1ccc(-n2cc(CNCCc3cscn3)c(-c3ccc(F)cc3)n2)cc1	-27.2	0.1	-28.0	-21.7	7.0	nt	nt	nt
COCCn1c(=NC(=O)c2cc(Cl)sc2Cl)sc2cc(S(N)(=O)=O)ccc21	-14.3	1.4	-2.2	-11.2	-2.1	3.1	nt	nt
Oc1ccc(/C=C/c2cnccn2)cc1	-14.4	-0.5	-4.5	-13.1	nt	nt	nt	nt
O=C1CCC([N+](=O)[O-])C(c2ccc3c(c2)OCO3)N1 (configuration not stated)	5.2	114.4*	-1.0	-3.9	-3.7	nt	-0.5	1.5
COc1cccc(C(=O)NNC(=O)Cc2cccs2)c1	-9.1	23.9*	-3.2	-4.9	0.6	nt	-0.9	2.7
COc1ccc(CC(=O)Nc2nnc(C(C)(C)C)s2)cc1OC	-15.9	31.8*	-3.8	13.0	-0.5	nt	-0.9	-10.9
CCOC(=O)N1CCc2c(sc3nc4n(c(=O)c23)N=C(c2ccc(OC)cc2)CS4)C1	-2.4	-1.5	-0.7	-29.4	nt	nt	nt	nt
Cc1ccc(NC(=O)CCC(=O)NNC(=S)Nc2ccccc2)c(C)c1	0.6	1.8	3.2	11.3	2.6	nt	nt	nt
COc1ccc(OCC(O)CNC(=O)c2sccc2Cl)cc1 (configuration not stated)	-0.5	1.2	-3.9	-3.9	nt	nt	nt	nt
Cc1cccc(C)c1N(Cc1ccccc1F)S(C)(=O)=O	4.5	32.9*	-14.2	-4.0	1.7	nt	-1.7	-2.0
Cc1ccccc1-n1c([C@@H]2C[C@H]2c2ccccc2)n[nH]c1=S	4.3	-1.4	-14.8	-5.6	nt	nt	nt	nt
N=C(N)c1ccc(OCCCCCOc2ccc(C(=N)N)cc2)cc1	-12.1	2.8	5.5	-4.7	-4.7	-0.2	nt	nt

Assay outcomes deposited in PubChem by The Scripps Research Institute Molecular Screening Center.
